ChEMBL document CHEMBL4334447, “Discovery of 4-Aminoquinoline-3-carboxamide Derivatives as Potent Reversible Bruton's Tyrosine Kinase Inhibitors for the Treatment of Rheumatoid Arthritis” (J Med Chem, 2019)

Key:
[1] = Toxicity in complete freund's adjuvant-induced DBA/1 mouse arthritis model assessed as effect on appetite at 0.2 mg/kg, po qd administered starting from 29 day post-CFA challenge and measured on day 29, 33, 36, 40 and 43; assay type: organism-based; details: in vivo, 696 h
Outline: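 CIA in male DBA/1 mice: intradermal bovine type II collagen in CFA on day 0, collagen II in IFA boost on day 20. Randomized on day 29 and given oral doses once daily (n=6 per group) alongside vehicle and naive groups. Body weights recorded over the study days.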

[2] = Kinetic aqueous solubility of the compound in pH 7.4 phosphate buffered saline incubated for 24 hrs under shaking condition by HPLC analysis; assay type: physicochemical; details: read-out: Kinetic_solubility
Outline: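 Dry powder shaken 24 h at 25 °C in 0.1 M phosphate buffer, pH 7.4, then filtered through a 0.45 µm membrane. Concentration determined by HPLC against a standard of the compound in DMSO. Mean of three separate assays in triplicate.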

| Structure (SMILES) | Activity [1] | solubility kinetic at 24 h [2] [µg/mL] |
| --- | --- | --- |
| C[C@@H]1C[C@H]2[C@@H]3CCC4=CC(=O)C=C[C@]4(C)[C@@]3(F)[C@@H](O)C[C@]2(C)[C@@]1(O)C(=O)CO [DEXAMETHASONE] | Toxic |  |
| Cc1cc2cn[nH]c2cc1-c1cccc2c(N)c(C(N)=O)nnc12 |  | < 0.05 |
